# Active and inactive are the calls of the source. No cut-off for these calls is given here.
# Experiments:
# Format in all cases: functional, organism-based
# Botrytis cinerea [1] = experiment: Antifungal activity against moderately to slightly fenhexamid-resistant Botrytis cinerea 221 assessed as inhibition of germ tube elongation after 24 hrs; settings: Botrytis cinerea, 221, 24 h
# Botrytis cinerea [2] = experiment: Antifungal activity against moderately to slightly fenhexamid-resistant Botrytis cinerea 365 assessed as inhibition of germ tube elongation after 24 hrs; settings: Botrytis cinerea, 365, 24 h
# Botrytis cinerea [3] = experiment: Antifungal activity against highly fenhexamid-resistant Botrytis cinerea 214 assessed as inhibition of mycelium growth measured over 5 days; settings: Botrytis cinerea, 214, 120 h
# Botrytis cinerea [4] = experiment: Antifungal activity against moderately to slightly fenhexamid-resistant Botrytis cinerea 05-ABA assessed as inhibition of mycelium growth measured over 5 days; settings: 120 h
# Botrytis cinerea [5] = experiment: Antifungal activity against Botrytis cinerea 286 harboring TELerg S336C mutant at 10 ug/ml relative to wild-type
# Summary of the method: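 In the dominance test, the recipient strains 453b and 286 were transformed with different erg27 alleles. Spores of the transformants were grown on YSS medium containing fenhexamid at different concentrations and 50 µg ml–1 hygromycin B. Parental strains were grown without hygromycin. Growth was scored after 7 days at 21°C.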
# Botrytis cinerea [6] = experiment: Antifungal activity against fenhexamid-senistive Botrytis cinerea SAS56 assessed as inhibition of germ tube elongation after 24 hrs; settings: SAS56, 24 h
# Botrytis cinerea [7] = experiment: Antifungal activity against highly fenhexamid-resistant Botrytis cinerea 506b assessed as inhibition of germ tube elongation after 24 hrs
# Botrytis cinerea [8] = experiment: Antifungal activity against highly fenhexamid-resistant Botrytis cinerea MK3-1 assessed as inhibition of germ tube elongation after 24 hrs; settings: MK3-1, 24 h
smiles,measurement,setting,value
CC1(C(=O)Nc2ccc(O)c(Cl)c2Cl)CCCCC1 [FENHEXAMID],EC50,Botrytis cinerea [1],0.5 µg/mL
same,EC50,Botrytis cinerea [2],2 µg/mL
same,EC50,Botrytis cinerea [3],> 10 µg/mL
same,EC50,Botrytis cinerea [4],0.2 µg/mL
same,Activity,Botrytis cinerea [5],inactive
same,EC50,Botrytis cinerea [6],< 0.1 µg/mL
same,EC50,Botrytis cinerea [7],> 10 µg/mL
same,EC50,Botrytis cinerea [8],> 5 µg/mL

# — ChEMBL document CHEMBL1687714, “Genetic analysis of fenhexamid-resistant field isolates of the phytopathogenic fungus Botrytis cinerea” (Antimicrob Agents Chemother, 2008)
